{"data": "Assay results gathered from unrelated publications", "target": "Casein kinase I isoform delta (CSNK1D, Homo sapiens, UniProt P48730)", "One construct used (P48730 1-294)": "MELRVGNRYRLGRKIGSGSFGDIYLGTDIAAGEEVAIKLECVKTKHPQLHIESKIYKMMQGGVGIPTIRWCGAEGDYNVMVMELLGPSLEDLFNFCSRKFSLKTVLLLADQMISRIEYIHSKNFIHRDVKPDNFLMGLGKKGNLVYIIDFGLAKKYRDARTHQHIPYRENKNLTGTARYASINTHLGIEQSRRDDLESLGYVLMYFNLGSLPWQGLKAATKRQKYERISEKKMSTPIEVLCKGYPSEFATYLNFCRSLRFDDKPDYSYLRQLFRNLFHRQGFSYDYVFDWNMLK", "note": "Compare with care: the assays were run in different laboratories."}
{"SMILES": "CC(C)S(=O)(=O)c1ccc2nccc(Nc3ccc4sc(C5CCCC5)nc4c3)c2c1", "read-out": "enzyme activity", "mode": "inhibitor", "concentration": "1 µM", "measurement": "activity vs control", "value": "105%"}
{"SMILES": "CO[C@@H]1[C@H](N(C)C(=O)c2ccccc2)C[C@H]2O[C@]1(C)n1c3ccccc3c3c4c(c5c6ccccc6n2c5c31)C(=O)NC4", "read-out": "enzyme activity", "mode": "inhibitor", "concentration": "1 µM", "measurement": "inhibition", "value": "0%"}
{"SMILES": "Cc1ccc(NC(=O)c2ccnc(C(F)(F)F)c2)cc1-c1cc(OCCO)nc(N2CCOCC2)c1", "read-out": "binding", "concentration": "1 µM", "measurement": "remaining binding", "value": "99%"}
{"SMILES": "c1cc(Nc2cc(C3CC3)n[nH]2)nc(Nc2ccc3nc[nH]c3c2)n1", "read-out": "binding", "technique": "SPR", "measurement": "kon", "value": "335000 M⁻¹ s⁻¹"}
{"SMILES": "C1=C/COCc2cc(ccc2OCCN2CCCC2)Nc2nccc(n2)-c2cccc(c2)COC/1", "read-out": "binding", "concentration": "0.1 µM", "measurement": "remaining binding", "value": "100%"}
{"SMILES": "c1cc(-c2cnn3cc(-c4ccc(OCCN5CCCCC5)cc4)cnc23)ccn1", "read-out": "binding", "technique": "SPR", "measurement": "kon", "value": "809000 M⁻¹ s⁻¹"}
{"SMILES": "C#Cc1cnc(Nc2ccnc(CO)c2)nc1Nc1ccccc1S(C)(=O)=NC#N (stereo not drawn)", "read-out": "cell-free assay", "concentration": "1 µM", "measurement": "remaining signal", "value": "100%"}
{"SMILES": "C=CC(=O)N1CCC([C@@H]2CCNc3c(C(N)=O)c(-c4ccc(Oc5ccccc5)cc4)nn32)CC1", "read-out": "enzyme activity", "mode": "inhibitor", "concentration": "1 µM", "measurement": "inhibition", "value": "8%"}
{"SMILES": "COc1ccc2[nH]c3c4[nH]c5ccc(OC)cc5c4c4c(c3c2c1)C(=O)NC4=O", "read-out": "binding", "concentration": "1 µM", "measurement": "remaining binding", "value": "94%"}
{"SMILES": "N#Cc1ccc(NC(=O)Nc2ccccc2)cc1", "read-out": "cell-free assay", "technique": "competition with immobilised ligand", "concentration": "25 µM", "measurement": "remaining binding", "value": "100%"}
{"SMILES": "COc1ccc2oc(-c3ccc4nc(N)oc4c3)c/c(=N\\c3ccccc3NC(=O)CCN)c2c1", "read-out": "binding", "concentration": "1 µM", "measurement": "remaining binding", "value": "119%"}
{"SMILES": "CCCCC(=O)Nc1ccc(-c2ccc3ncn(CCC)c(=O)c3c2)cn1", "read-out": "binding", "technique": "competition with immobilised ligand", "concentration": "0.5 µM", "measurement": "remaining binding", "value": "87%"}
